A selection: hits, their analogues and other compounds. The true share with any hit is near 2.1%.
MEKK3 PB1 HTS – modulators of MEKK3-MEK5 PB1 binding, primary screen, biochemical, wildtype MEKK3, multiplex bead flow cytometry, Alexa488-MEK5; 290,000 compounds, 1.4% hits; bead-based flow cytometry, Alexa488-MEK5 binding to MEKK3; actives lie on both sides; 0 = blocked by unlabeled MEK5, 100 = vehicle; binding response (% of control), % at 10 µM; Mitogen-activated protein kinase kinase kinase 3 (Homo sapiens), Q99759; AID 1529, 2009;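 active means binding response more than 3 SD above or below the average of its plate-row segment, actives on both sides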;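 further: Alexa488 bead fluorescence after subtracting the streptavidin-only scavenger bead signal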
GSK3A inh – blockers of GSK3A enzyme activity – biochemical, luminescence, cell-free homogeneous, HTS, primary screen; Glycogen synthase kinase-3 alpha (Homo sapiens), P49840; GSK-3 alpha kinase, ADP-Glo luminescence, 60 min; inhibition, % at 10 µM; 320,000 compounds, 0.1% hits; AID 2650, 2010;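 active means more than half of replicates show inhibition above 20%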;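 further: GST-tagged GSK-3 alpha with peptide substrate and 25 µM ATP; 0% = DMSO neutral wells and 100% = GW8510 positive control wells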
Target sequence (P49840 whole entry, looked up): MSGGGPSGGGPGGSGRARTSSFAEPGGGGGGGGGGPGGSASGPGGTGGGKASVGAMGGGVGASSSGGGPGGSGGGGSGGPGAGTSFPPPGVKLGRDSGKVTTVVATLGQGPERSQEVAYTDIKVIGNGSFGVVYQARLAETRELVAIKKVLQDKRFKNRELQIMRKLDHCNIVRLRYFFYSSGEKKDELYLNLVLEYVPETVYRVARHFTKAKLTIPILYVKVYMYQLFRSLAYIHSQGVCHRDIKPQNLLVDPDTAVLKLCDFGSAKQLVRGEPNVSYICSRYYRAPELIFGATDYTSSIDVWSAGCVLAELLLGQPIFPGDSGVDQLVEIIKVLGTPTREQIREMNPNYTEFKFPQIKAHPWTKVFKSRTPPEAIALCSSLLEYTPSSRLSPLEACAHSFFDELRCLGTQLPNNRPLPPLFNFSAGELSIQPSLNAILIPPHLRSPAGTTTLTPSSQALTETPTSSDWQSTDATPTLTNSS
GSK3beta inhib – human GSK3beta kinase inhibitors, primary screen, biochemical, cell-free homogeneous, HTS; 300,000 compounds, 0.038% hits; Glycogen synthase kinase-3 beta (Homo sapiens), P49841; GST-GSK3beta kinase, ADP-Glo luminescence, 60 min; hits give low values; activity score (negative = inhibition), % at 10 µM; AID 2097, 2009;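 active means more than half of replicate wells score below -50%, meaning over 50% inhibition versus plate controls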;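 further: 0% = median DMSO wells and -100% = median GW8510 positive control wells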
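Assay system: GST-fused GSK3beta enzyme, cell-free / Medium: Tris pH 7.5 buffer with MgCl2, DTT, BSA, heparin / Also added: peptide substrate plus 25 µM ATP (final) / Compound: 10 µM single point / Timing: kinase reaction with compound 60 min at room temperature / Detection: ADP-Glo luminescence / Benchmarks: DMSO neutral wells and GW8510 at 20 µM as positive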
MEKK2wt PB1 HTS – modulators of MEK5 binding to wildtype MEKK2, primary screen, biochemical, multiplex bead flow cytometry, Alexa488-MEK5; AID 1531, 2009; Alexa488-MEK5 binding to MEKK2 WT; actives lie on both sides; 290,000 compounds, 1.1% hits; binding response (% of control), % at 10 µM; Mitogen-activated protein kinase kinase kinase 2 (Homo sapiens), Q9Y2U5; in the data active means binding response below about 67% or above about 130%
MEKK2 mut-MEK5 – MEK5 binding signal on mutant MEKK2 PB1, primary screen, biochemical, multiplex bead flow cytometry, Alexa488-MEK5; AID 1530, 2009; 290,000 compounds, 0.35% hits; Alexa488-MEK5 binding to MEKK2 mutant; percent response, % at 10 µM; in the data active means percent response above about 24%, passing the limit was not always enough
STK33 inh – inhibitors of purified STK33 kinase, primary screen, biochemical, ADP-Glo luminescence, homogeneous, cell-free; MBP phosphorylation; inhibition, % at 10 µM; 320,000 compounds, 0.073% hits; AID 2661, 2010;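 active means inhibition at or above 25%, using the most active replicate where run in duplicate; inactive means inhibition below 25%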
MEKK2wt confirm – modulators of MEK5 binding to wildtype MEKK2, confirmation, biochemical, single concentration, multiplex bead flow cytometry | binding response (% of control), % at 10 µM | shares compounds with MEKK3 PB1 HTS | AID 1892, 2009 | Alexa488-MEK5 binding to MEKK2 WT; actives lie on both sides | 5,900 compounds, 2.4% hits; in the data active means binding response below about 16% or above about 210%; inactive means in between
MEKK2mut confirm – mutant MEKK2 PB1-MEK5 binding signal retest – biochemical, single concentration, multiplex bead flow cytometry, confirmation; shares compounds with MEKK3 PB1 HTS; Alexa488-MEK5 binding to MEKK2 mutant; percent response, % at 10 µM; 5,900 compounds, 2% hits; in the data active means percent response mostly above about 71%, no sharp cut-off; inactive means mostly below about 38%;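 further: higher means compound restores mutant binding toward wildtype level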
MEKK3 confirm – MEKK3 wild-type PB1 binding to MEK5, inhibitors, confirmation, biochemical, bead multiplex flow cytometry, single concentration, wildtype | binding response (% of control), % at 10 µM | Alexa488-MEK5 binding to MEKK3; hits give low values | AID 1894, 2009 | shares compounds with MEKK3 PB1 HTS | 5,900 compounds, 1.8% hits;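 active means binding response below 72% of control, or above a set upper limit, though filed actives all read lower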;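 further: 100% = DMSO only wells and 0% = binding blocked by excess unlabeled MEK5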
The depositor's hits bear a star; · = not tested or not shown; [ ] = remark or other dose.

SMILES	MEKK3 PB1 HTS	GSK3A inh	GSK3beta inhib	MEKK2wt PB1 HTS	MEKK2 mut-MEK5	STK33 inh	MEKK2wt confirm	MEKK2mut confirm	MEKK3 confirm
CCS(=O)(=O)Nc1cccc(C2=NN(S(=O)(=O)c3ccc(F)cc3)C(c3cccs3)C2)c1 (stereo not given)	103	0	3	101	2	0	·	·	·
S=C(NCCN(C1CCCCC1)C1CCCC1)Nc1cccc(Cl)c1	97	2	1	134*	12	-2	145	24	107
Cc1ccc2nc(NC(=O)CN3CCN(c4ccccn4)CC3)sc2c1	103	-2	5	105	6	4	·	·	·
O=C(Cc1csc(Nc2nc(=S)[nH]c3ccccc23)n1)NCCCN1CCN(c2ccccc2F)CC1	110	-2	-2	147*	-2	0	153	31	102
Cn1c(=O)n(C)c2cc(NC(=O)c3ccccc3NS(C)(=O)=O)ccc21	97	8	2	96	-3	4	·	·	·
Cc1cccc(C)c1NS(=O)(=O)c1ccc(NC(=O)c2ccc(Cl)c([N+](=O)[O-])c2)cc1	140*	-3	-4	115	1	-1	100	-2	101
CCN1C(=O)/C(=C\N(C)C)S/C1=N\S(=O)(=O)c1ccc(C)cc1	·	-19	1	·	·	0	·	·	·
O=C(O)CCCC(=O)Nc1ccc(Oc2ncnc3cc(Cl)ccc23)nc1	128*	1	3	128	26	0	98	-1	99
CC(=O)c1ccc(N=C2C(=O)Nc3ccccc32)cc1	56*[inhibitor]	·	5	20*[inhibitor]	-8	·	96	-11	95
Cc1ccc(NC(=O)CC2Oc3ccc(C)cc3NC2=O)cc1 (stereo not given)	99	·	·	98	1	·	·	·	·
Cc1nc(-c2nc(-c3c(C(=O)NN)noc3C)cs2)cs1	147*	1	1	122	6	-1	109	9	106
Cc1ccc(CNS(=O)(=O)NCc2ccccc2)cc1	·	-1	3	·	·	0	·	·	·
O=C(/C=C/c1ccccc1)NC(NC(=S)Nc1cccc(Cl)c1)C(Cl)(Cl)Cl (stereo not given)	110	-3	-1	108	4	0	·	·	·
Cn1c(C(=O)NCCCN2CCN(c3ccccc3F)CC2)cc2c(=O)[nH]c3ccccc3c21	111	2	-1	148*	28	1	130	5	104
COc1ccc(C(CCN2CCCC2)c2c(O)cc(OC)cc2OC)cc1 (stereo not given)	117	0	0	149*	9	-4	158	31	108
COc1ccc2ccccc2c1/C=N/O	133*	-2	2	121	6	2	98	1	101
Cc1cc(C)c2nc(C)cc(N/N=C/c3ccc(O)cc3)c2c1	115	8	1	237*	119*	-1	244*	102*	111
CN(C(=O)c1ccc(NC(=O)Cc2cccc(NC(=O)C3CCN(C(=O)c4ccccc4)CC3)c2)cc1)C1CCCC1	·	-2	·	·	·	0	·	·	·
CCn1c(COc2ccccc2C)nnc1SCc1nc2ccccc2c(=O)[nH]1	112	-1	0	105	-1	1	·	·	·
CCN(CC(=O)NCc1cccs1)C(=O)c1cc(Br)ccc1O	·	5	·	·	·	0	·	·	·
O=C(/C=C/c1cccc([N+](=O)[O-])c1)N1CCN(C(=O)c2ccco2)CC1	102	-13	3	103	-1	-2	·	·	·
COc1ccc(NC(=O)CC2C(=O)N(c3ccc(Cl)cc3)C(=S)N2CCc2ccccn2)cc1 (stereo not given)	130*	6	1	104	0	0	101	-7	100
Clc1ccc(OCCCNCc2ccccc2)c(Br)c1	105	2	-4	153*	22	0	134	19	103
O=[N+]([O-])c1cccc(-n2nnnc2CNCc2ccccc2)c1	87	-2	0	88	-26	-1	·	·	·
CCc1nccn1CCC(=O)N1CCCC(Nc2ccc(F)cc2)C1 (stereo not given)	104	-1	2	108	3	1	·	·	·
SMILES	MEKK3 PB1 HTS	GSK3A inh	GSK3beta inhib	MEKK2wt PB1 HTS	MEKK2 mut-MEK5	STK33 inh	MEKK2wt confirm	MEKK2mut confirm	MEKK3 confirm
O=C(NCC1CCCO1)c1ccc(CNS(=O)(=O)c2cccc(Cl)c2)cc1 (stereo not given)	102	-1	0	101	3	0	·	·	·
CC1(C)CC(/C=C/c2ccccc2)=Nc2ccccc2N1	73	-1	3	68	-16	-2	·	·	·
CC(=O)[C@@]1(O)CCC2C3CC[C@H]4C[C@@H](O)CC[C@]4(C)C3CC[C@@]21C (stereo not given in full)	·	-1	·	·	·	-2	·	·	·
O=C(COc1ccccc1)Nc1ccc(S(=O)(=O)Nc2ccccn2)cc1	99	0	5	94	4	-1	·	·	·
CCn1c(SCC(=O)O)nc2sc3c(c2c1=O)CCC3	1.0*[inhibitor]	-4	6	-1.0*[inhibitor]	-9	1	96	-6	101
COc1cc(C2C(C#N)=C(N)Oc3n[nH]c(-c4cccnc4)c32)ccc1OCC(N)=O (stereo not given)	104	4	-18	102	5	1	·	·	·
COc1ccc(NC(=O)c2nc3nccc(C)n3n2)cc1S(=O)(=O)N1CCOCC1	·	-2	·	·	·	-1	·	·	·
O=C(CN1CCC(n2nnc3cc(C(F)(F)F)ccc32)CC1)NNC(=O)c1ccco1	95	-1	-3	92	-10	0	·	·	·
COc1cccc(C(C)NC(=O)Nc2cc(Cl)ccc2OC)c1 (stereo not given)	100	2	-6	101	0	0	·	·	·
COC(=O)CSC1=C(C#N)C(c2ccccc2)CC(=O)N1 (stereo not given)	2.0*[inhibitor]	-2	-2	-2.0*[inhibitor]	-27	0	97	-3	98
O=C(O)c1cccc(-c2ccc(/C=c3/sc4nc5ccccc5n4c3=O)o2)c1	102	-2	0	92	-2	-1	·	·	·
Cc1c(C)c(C)c(S(=O)(=O)NCCC(=O)N2CCN(Cc3ccc(C#N)cc3)CC2)c(C)c1C	·	0	·	·	·	0	·	·	·
